Data taken from ChEMBL document CHEMBL1122005, “Quantitative structure-activity relationships of aromatic esters of 1-methyl-4-piperidinol as analgesics” (1982).
Calls of active or inactive are those of the source. No cut-off for these calls is given here.

Species on record: Mus musculus
Test: Relative Analgesic activity of compound to the N-methyl homologue assayed by the mouse hotplate method
Format: functional

**Q.** With CN1CCC23c4c5ccc(O)c4O[C@H]2[C@@H](O)C=CC3(CC5)C1 (some centres undefined) as the compound, how does the Relative activity read?
**A.** 1

**Q.** For CCOC(=O)C1(c2ccccc2)CCN(C)CC1 [MEPERIDINE], which Relative activity is on record?
**A.** 1

**Q.** With Oc1ccc2c3c1O[C@H]1[C@@H](O)C=CC4(CC2)CN(CCc2ccccc2)CCC314 (some centres undefined) as the compound, how does the Relative activity read?
**A.** 6

**Q.** Which Relative activity does the source give for Cc1[nH]c(C)c(C(=O)OC2CCN(C)CC2)c1C here?
**A.** 1

**Q.** Which Relative activity does the source give for Oc1ccc2c3c1O[C@H]1[C@@H](O)C=CC4(CC2)CN(Cc2ccccc2)CCC314 (some centres undefined) here?
**A.** <0.1

**Q.** How did the Relative activity turn out when Cc1[nH]c(C)c(C(=O)OC2CCN(Cc3ccccc3)CC2)c1C was run?
**A.** 0.8

**Q.** Which Relative activity does the source give for CCN1CCC23c4c5ccc(O)c4O[C@H]2[C@@H](O)C=CC3(CC5)C1 (some centres undefined) here?
**A.** <0.1

**Q.** CCN1CCC(OC(=O)c2c(C)[nH]c(C)c2C)CC1 was tested. Which Relative activity did it give?
**A.** 0.5

**Q.** For Cc1[nH]c(C)c(C(=O)OC2CCN(CCc3ccccc3)CC2)c1C, which Relative activity is on record?
**A.** 0.3

Species on record: Mus musculus
Test: Analgesic activity of compound assayed by the mouse hotplate method was determined
Format: functional
How it was run: (§1)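 Mouse hot-plate test. Compounds were given subcutaneously as water-soluble HCl salts. The ED50 is expressed in mmol/kg, and potency is given as log(1/C), where C is the ED50 in mmol/kg.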

**Q.** Which Log 1/C does the source give for Cc1[nH]c(C)c(C(=O)OC2CCN(C)CC2)c1C here?
**A.** 1.87

Species on record: Mus musculus
Test: Analgesic activity of compound assayed by the mouse hotplate method was determined as ED50.
Format: functional
How it was run: as §1

**Q.** Which ED50 does the source give for Cc1[nH]c(C)c(C(=O)OC2CCN(C)CC2)c1C here?
**A.** 4.9 mg/kg

**Q.** Which ED50 does the source give for Cc1[nH]c(C)c(C(=O)OC2CCN(Cc3ccccc3)CC2)c1C here?
**A.** 6.3 mg/kg

**Q.** CCN1CCC(OC(=O)c2c(C)[nH]c(C)c2C)CC1 was tested. Which ED50 did it give?
**A.** 10.4 mg/kg

**Q.** Which ED50 does the source give for Cc1[nH]c(C)c(C(=O)OC2CCN(CCc3ccccc3)CC2)c1C here?
**A.** 20 mg/kg

Species on record: Mus musculus
Test: Analgesic activity of compound assayed by the mouse hotplate method was determined as log(1/C); Activity observed in 4-5 out of 10 mice tested
Format: functional
How it was run: as §1

**Q.** How did the “Log 1/C” value turn out when CCc1ccccc1C(=O)OC1CCN(C)CC1 was run?
**A.** 1.15

**Q.** For CN1CCC(OC(=O)c2ccccc2Oc2ccccc2)CC1, which “Log 1/C” value is on record?
**A.** 1.24

**Q.** With CN1CCC(OC(=O)c2ccccc2CCc2ccccc2)CC1 as the compound, how does the “Log 1/C” value read?
**A.** 0.86

**Q.** Which “Log 1/C” value does the source give for Cc1ccc(C(=O)OC2CCN(C)CC2)cc1C here?
**A.** 1.15

**Q.** For CN1CCC(OC(=O)c2ccccc2-c2ccccc2)CC1, which “Log 1/C” value is on record?
**A.** 1.52

**Q.** How did the “Log 1/C” value turn out when CCOc1ccccc1C(=O)OC1CCN(C)CC1 was run?
**A.** 1.18

Species on record: Mus musculus
Test: Relative Analgesic activity of compound to the N-substituted normeperidine assayed by the mouse hotplate method
Format: functional

**Q.** For CCOC(=O)C1(c2ccccc2)CCN(CC)CC1, which Relative activity is on record?
**A.** 0.5

**Q.** How did the Relative activity turn out when CCOC(=O)C1(c2ccccc2)CCN(CCCCc2ccccc2)CC1 was run?
**A.** 2.8

**Q.** For CCOC(=O)C1(c2ccccc2)CCN(C/C=C/c2ccccc2)CC1, which Relative activity is on record?
**A.** 40

**Q.** For CCOC(=O)C1(c2ccccc2)CCN(CCc2ccccc2)CC1 [PHENERIDINE], which Relative activity is on record?
**A.** 2.6

**Q.** With Oc1ccc2c3c1O[C@H]1[C@@H](O)C=CC4(CC2)CN(CCCCc2ccccc2)CCC314 (some centres undefined) as the compound, how does the Relative activity read?
**A.** 0.3

**Q.** Oc1ccc2c3c1O[C@H]1[C@@H](O)C=CC4(CC2)CN(C/C=C/c2ccccc2)CCC314 (some centres undefined) was tested. Which Relative activity did it give?
**A.** <0.1

**Q.** For CCOC(=O)C1(c2ccccc2)CCN(Cc2ccccc2)CC1, which Relative activity is on record?
**A.** <0.5

Species on record: Mus musculus
Test: Analgesic activity assayed with the mouse hotplate method
Format: functional
How it was run: as §1

**Q.** Which “Log 1/C” value does the source give for CCCCOc1ccc(C(=O)OC2CCN(C)CC2)cc1 here?
**A.** 1.58

**Q.** How did the “Log 1/C” value turn out when CCOc1ccc(C(=O)OC2CCN(C)CC2)cc1 was run?
**A.** 1.72

**Q.** COc1ccc(C(=O)OC2CCN(C)CC2)cc1 was tested. Which “Log 1/C” value did it give?
**A.** 1.43

**Q.** For CN1CCC(OC(=O)c2ccccc2Cc2ccccc2)CC1, which “Log 1/C” value is on record?
**A.** 1.28

**Q.** For CN1CCC(OC(=O)c2ccc(C(C)(C)C)cc2)CC1, which “Log 1/C” value is on record?
**A.** 1.13

**Q.** With Cc1cc(C)cc(C(=O)OC2CCN(C)CC2)c1 as the compound, how does the “Log 1/C” value read?
**A.** 1.07

**Q.** How did the “Log 1/C” value turn out when COc1cccc(C(=O)OC2CCN(C)CC2)c1 was run?
**A.** 1.67

**Q.** CN1CCC(OC(=O)c2ccc3c(c2)OCO3)CC1 was tested. Which “Log 1/C” value did it give?
**A.** 1.61

**Q.** CN1CCC(OC(=O)c2ccc(Cl)c(Cl)c2)CC1 was tested. Which “Log 1/C” value did it give?
**A.** 1.08

**Q.** How did the “Log 1/C” value turn out when CN1CCC(OC(=O)c2cccc(O)c2)CC1 was run?
**A.** 1.21

**Q.** CN1CCC(OC(=O)c2ccc([N+](=O)[O-])cc2)CC1 was tested. Which “Log 1/C” value did it give?
**A.** 1.14

**Q.** For COc1cccc(C(=O)OC2CCN(C)CC2)c1OC, which “Log 1/C” value is on record?
**A.** 1.55

**Q.** How did the “Log 1/C” value turn out when CN1CCC(OC(=O)c2ccccc2Cl)CC1 was run?
**A.** 1.25

**Q.** With CN1CCC(OC(=O)c2ccccc2[N+](=O)[O-])CC1 as the compound, how does the “Log 1/C” value read?
**A.** 1.48

**Q.** Which “Log 1/C” value does the source give for COc1cc(C(=O)OC2CCN(C)CC2)cc(OC)c1OC here?
**A.** 1.35

**Q.** Which “Log 1/C” value does the source give for CN1CCC(OC(=O)c2ccc(F)cc2)CC1 here?
**A.** 1.38

**Q.** With Cc1cccc(C)c1C(=O)OC1CCN(C)CC1 as the compound, how does the “Log 1/C” value read?
**A.** 1.27

**Q.** CN1CCC(OC(=O)c2cccc(C#N)c2)CC1 was tested. Which “Log 1/C” value did it give?
**A.** 1.39

**Q.** With Cc1ccccc1C(=O)OC1CCN(C)CC1 as the compound, how does the “Log 1/C” value read?
**A.** 1.48

**Q.** COc1ccccc1C(=O)OC1CCN(C)CC1 was tested. Which “Log 1/C” value did it give?
**A.** 1.43

**Q.** For COc1cc(C(=O)OC2CCN(C)CC2)ccc1C, which “Log 1/C” value is on record?
**A.** 1.4

**Q.** COc1cc(OC)cc(C(=O)OC2CCN(C)CC2)c1 was tested. Which “Log 1/C” value did it give?
**A.** 1.53

**Q.** Which “Log 1/C” value does the source give for COc1ccc(C(=O)OC2CCN(C)CC2)cc1OC here?
**A.** 1.91

**Q.** Cc1ccc(C)c(C(=O)OC2CCN(C)CC2)c1 was tested. Which “Log 1/C” value did it give?
**A.** 1.36

**Q.** With COc1cccc(OC)c1C(=O)OC1CCN(C)CC1 as the compound, how does the “Log 1/C” value read?
**A.** 0.63

**Q.** For CN1CCC(OC(=O)c2ccccc2)CC1, which “Log 1/C” value is on record?
**A.** 1.43

**Q.** With COc1cc(OC)c(C(=O)OC2CCN(C)CC2)c(OC)c1 as the compound, how does the “Log 1/C” value read?
**A.** 1.47

**Q.** Which “Log 1/C” value does the source give for Cc1ccc(C(=O)OC2CCN(C)CC2)cc1F here?
**A.** 1.32

**Q.** How did the “Log 1/C” value turn out when CN1CCC(OC(=O)c2ccc(C#N)cc2)CC1 was run?
**A.** 1.65

**Q.** With CN1CCC(OC(=O)c2ccc(-c3ccccc3)cc2)CC1 as the compound, how does the “Log 1/C” value read?
**A.** 0.85

**Q.** For Cc1cc(C)c(C(=O)OC2CCN(C)CC2)c(C)c1, which “Log 1/C” value is on record?
**A.** 1.55

**Q.** Which “Log 1/C” value does the source give for CN1CCC(OC(=O)c2ccc(Cl)cc2)CC1 here?
**A.** 1.11

**Q.** With CN1CCC(OC(=O)c2ccccc2Br)CC1 as the compound, how does the “Log 1/C” value read?
**A.** 1.21

**Q.** Which “Log 1/C” value does the source give for CN1CCC(OC(=O)c2ccccc2F)CC1 here?
**A.** 1.41

**Q.** With Cc1cc(C)c(C(=O)OC2CCN(C)CC2)cc1C as the compound, how does the “Log 1/C” value read?
**A.** 1.17

**Q.** With CN1CCC(OC(=O)c2cccc(F)c2)CC1 as the compound, how does the “Log 1/C” value read?
**A.** 1.26

**Q.** How did the “Log 1/C” value turn out when Cc1ccc(C(=O)OC2CCN(C)CC2)cc1 was run?
**A.** 1.17

**Q.** CN1CCC(OC(=O)c2ccccc2C(F)(F)F)CC1 was tested. Which “Log 1/C” value did it give?
**A.** 1.49

Species on record: Mus musculus
Test: Analgesic activity of compound assayed by the mouse hotplate method was determined as log(1/C); Inactive
Format: functional, organism-based

**Q.** With CN1CCC(OC(=O)c2ccccc2C#N)CC1 as the compound, how does the “Log 1/C” value read?
**A.** inactive

**Q.** With CN1CCC(OC(=O)c2ccc(I)cc2)CC1 as the compound, how does the “Log 1/C” value read?
**A.** inactive

**Q.** For CN1CCC(OC(=O)c2cc(I)cc(I)c2I)CC1, which “Log 1/C” value is on record?
**A.** inactive

**Q.** How did the “Log 1/C” value turn out when Cc1cccc(C(=O)OC2CCN(C)CC2)c1 was run?
**A.** inactive
